Measured values reported in ChEMBL document CHEMBL4190262, “Tuning of β-glucosidase and α-galactosidase inhibition by generation and in situ screening of a library of pyrrolidine-triazole hybrid molecules” (Eur J Med Chem, 2017).
pIC50: −log10 of the molar value. The source made the active and inactive calls. No cut-off for these calls is given here.

Experiments:
[1] = target: Alpha-galactosidase (Coffea arabica, UniProt Q42656); assay: Inhibition of coffee beans alpha-galactosidase using p-nitrophenyl glycopyranoside preincubated for 5 mins followed by substrate addition measured after 20 mins by visible absorption spectroscopic method
Alpha-galactosidase, sequence (Q42656 whole entry): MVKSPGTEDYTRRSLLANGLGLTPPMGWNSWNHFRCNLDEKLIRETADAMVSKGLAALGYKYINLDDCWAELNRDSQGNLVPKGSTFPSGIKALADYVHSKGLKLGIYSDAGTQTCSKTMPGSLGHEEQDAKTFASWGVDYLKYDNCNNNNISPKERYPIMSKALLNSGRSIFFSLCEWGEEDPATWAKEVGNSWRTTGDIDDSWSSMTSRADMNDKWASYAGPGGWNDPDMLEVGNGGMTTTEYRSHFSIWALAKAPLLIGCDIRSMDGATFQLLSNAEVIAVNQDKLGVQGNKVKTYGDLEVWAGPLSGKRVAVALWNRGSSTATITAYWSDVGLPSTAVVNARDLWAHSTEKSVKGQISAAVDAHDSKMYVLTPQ
Method in brief: (§1)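 IC50 determined only for compounds giving ≥80% inhibition at 1 mM, read from plots of % inhibition versus inhibitor concentration. p-Nitrophenyl glycopyranoside substrate (10 mM solution) at the enzyme's optimal pH, with 0.01–0.5 units/mL enzyme. 5 min rt preincubation with enzyme, then 20 min at 37 °C. Borate stop (pH 9.8), absorbance at 405 nm. Duplicates averaged.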

[2] = system: Prunus dulcis; assay: Inhibition of almond beta-glucosidase at 1 mM using p-nitrophenyl glycopyranoside preincubated for 5 mins followed by substrate addition measured after 20 mins by visible absorption spectroscopic method relative to control
Method in brief: (§2)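 Test compound at 1 mM in well. Mix: 0.01–0.5 units/mL enzyme plus 10 mM p-nitrophenyl glycopyranoside (aqueous solution), buffered to the enzyme's optimal pH. Enzyme and inhibitor preincubated 5 min at rt. Substrate then added and incubated 20 min at 37 °C. Stopped with sodium borate (pH 9.8). p-Nitrophenolate read at 405 nm. Duplicates averaged.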

[3] = target: Alpha-galactosidase (Coffea arabica) (UniProt Q42656); assay: Inhibition of coffee beans alpha-galactosidase at 50 uM using p-nitrophenyl glycopyranoside preincubated for 5 mins followed by substrate addition measured after 20 mins by visible absorption spectroscopic method relative to control
Alpha-galactosidase (Coffea arabica), sequence (Q42656 16-378 limits assumed): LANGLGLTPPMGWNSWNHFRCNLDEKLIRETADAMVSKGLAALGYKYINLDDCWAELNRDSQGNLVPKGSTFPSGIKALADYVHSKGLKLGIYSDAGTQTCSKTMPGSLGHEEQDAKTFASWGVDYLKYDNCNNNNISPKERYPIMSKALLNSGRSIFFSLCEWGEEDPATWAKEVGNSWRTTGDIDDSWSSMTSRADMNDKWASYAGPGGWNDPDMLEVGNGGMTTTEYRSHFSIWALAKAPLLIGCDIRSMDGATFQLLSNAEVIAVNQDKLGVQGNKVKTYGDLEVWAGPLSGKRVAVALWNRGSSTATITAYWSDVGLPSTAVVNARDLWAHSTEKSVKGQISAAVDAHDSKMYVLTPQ
Method in brief: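 Crude triazoles from in situ CuAAC (ascorbate/CuSO4, 24 h rt, water-diluted) were screened at 50 μM per well, assuming full conversion. Enzyme was coffee bean α-galactosidase at pH 6, 37 °C, with p-nitrophenyl glycoside substrate and 405 nm read-out. Blanks of CuSO4, ascorbate and each alkyne were run.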

[4] = species on record: Bos taurus; assay: Inhibition of bovine liver beta-glucosidase at 1 mM using p-nitrophenyl glycopyranoside preincubated for 5 mins followed by substrate addition measured after 20 mins by visible absorption spectroscopic method relative to control; method in brief: as §2
[5] = target: T1, Lysosomal acid glucosylceramidase (Homo sapiens, UniProt P04062); assay: Inhibition of human lysosomal beta-glucocerebrosidase using 4-methylumbelliferyl-beta-D-glucopyranoside as substrate preincubated for 45 mins followed by substrate addition measured after 30 mins by fluorescence spectroscopic method
T1 sequence (P04062 whole entry): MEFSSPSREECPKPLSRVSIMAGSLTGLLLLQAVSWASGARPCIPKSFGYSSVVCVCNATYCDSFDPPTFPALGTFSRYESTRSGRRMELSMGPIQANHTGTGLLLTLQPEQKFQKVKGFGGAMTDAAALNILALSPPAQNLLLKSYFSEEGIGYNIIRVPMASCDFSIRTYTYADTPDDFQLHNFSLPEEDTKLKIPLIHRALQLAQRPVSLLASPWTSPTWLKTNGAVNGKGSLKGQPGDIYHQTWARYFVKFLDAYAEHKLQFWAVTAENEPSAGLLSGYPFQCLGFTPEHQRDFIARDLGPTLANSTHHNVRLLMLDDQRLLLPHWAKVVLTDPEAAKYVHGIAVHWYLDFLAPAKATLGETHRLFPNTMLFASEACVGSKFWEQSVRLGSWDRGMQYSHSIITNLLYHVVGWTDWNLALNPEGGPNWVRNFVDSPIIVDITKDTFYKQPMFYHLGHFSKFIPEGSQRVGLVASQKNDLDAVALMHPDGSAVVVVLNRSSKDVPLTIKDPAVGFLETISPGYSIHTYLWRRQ
Method in brief: (§3)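 Enzyme in 100 mM McIlvaine buffer pH 5.2 with 0.25% sodium taurocholate and 0.1% Triton X-100, with inhibitor. Preincubated at 0 °C for 45 min, then started with 3 mM 4-methylumbelliferyl glycoside substrate solution and incubated 30 min at 37 °C. Stopped with 400 mM glycine-NaOH pH 10.6. 4-Methylumbelliferone fluorescence read at ex 362/em 450 nm.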

[6] = target: T2, Alpha-galactosidase A (Homo sapiens) (UniProt P06280); assay: Inhibition of human lysosomal alpha-galactosidase A at 1 mM using 4-methylumbelliferyl-alpha-D-galactopyranoside as substrate preincubated for 45 mins followed by substrate addition measured after 30 mins by fluorescence spectroscopic method relative to control; method in brief: as §3
T2 sequence (whole entry): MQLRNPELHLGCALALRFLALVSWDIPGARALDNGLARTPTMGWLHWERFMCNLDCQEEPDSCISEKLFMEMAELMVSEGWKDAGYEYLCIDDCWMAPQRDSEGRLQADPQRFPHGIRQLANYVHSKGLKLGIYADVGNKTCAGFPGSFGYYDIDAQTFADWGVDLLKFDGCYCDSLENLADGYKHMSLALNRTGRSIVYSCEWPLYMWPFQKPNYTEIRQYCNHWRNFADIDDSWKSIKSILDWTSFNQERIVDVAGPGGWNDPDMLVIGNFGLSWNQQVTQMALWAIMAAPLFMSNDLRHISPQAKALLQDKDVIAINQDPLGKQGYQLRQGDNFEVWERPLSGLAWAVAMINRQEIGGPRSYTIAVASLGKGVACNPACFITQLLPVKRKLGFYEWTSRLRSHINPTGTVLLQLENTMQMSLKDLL

[7] = target: T3, Beta-galactosidase (Bos taurus, UniProt Q58D55); assay: Inhibition of bovine liver beta-galactosidase using p-nitrophenyl glycopyranoside preincubated for 5 mins followed by substrate addition measured after 20 mins by visible absorption spectroscopic method; method in brief: as §1
T3 sequence (Q58D55 whole entry): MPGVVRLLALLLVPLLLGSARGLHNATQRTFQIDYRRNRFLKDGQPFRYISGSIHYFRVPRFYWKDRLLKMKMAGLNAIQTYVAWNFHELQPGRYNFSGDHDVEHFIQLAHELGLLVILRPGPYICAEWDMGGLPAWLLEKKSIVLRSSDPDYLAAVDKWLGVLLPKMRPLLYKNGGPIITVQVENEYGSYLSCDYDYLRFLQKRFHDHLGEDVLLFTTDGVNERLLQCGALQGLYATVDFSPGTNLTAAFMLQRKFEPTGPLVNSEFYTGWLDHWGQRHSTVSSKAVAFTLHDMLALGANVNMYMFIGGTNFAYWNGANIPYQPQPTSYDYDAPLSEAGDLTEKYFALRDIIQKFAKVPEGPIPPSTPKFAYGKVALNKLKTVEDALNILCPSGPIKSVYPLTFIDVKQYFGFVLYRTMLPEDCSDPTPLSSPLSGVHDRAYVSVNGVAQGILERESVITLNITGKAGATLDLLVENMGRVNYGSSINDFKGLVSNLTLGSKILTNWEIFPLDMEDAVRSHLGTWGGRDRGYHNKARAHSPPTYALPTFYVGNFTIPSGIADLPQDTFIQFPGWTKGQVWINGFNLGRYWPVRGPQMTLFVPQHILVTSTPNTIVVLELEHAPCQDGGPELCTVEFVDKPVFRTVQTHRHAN

[8] = Selectivity ratio of IC50 for human lysosomal alpha-galactosidase A to IC50 for coffee beans alpha-galactosidase
[9] = target: Beta-galactosidase (Escherichia coli) (UniProt Q8VNN2); assay: Inhibition of Escherichia coli beta-galactosidase at 1 mM using p-nitrophenyl glycopyranoside preincubated for 5 mins followed by substrate addition measured after 20 mins by visible absorption spectroscopic method relative to control; method in brief: as §2
Beta-galactosidase (Escherichia coli), sequence (Q8VNN2 whole entry, looked up): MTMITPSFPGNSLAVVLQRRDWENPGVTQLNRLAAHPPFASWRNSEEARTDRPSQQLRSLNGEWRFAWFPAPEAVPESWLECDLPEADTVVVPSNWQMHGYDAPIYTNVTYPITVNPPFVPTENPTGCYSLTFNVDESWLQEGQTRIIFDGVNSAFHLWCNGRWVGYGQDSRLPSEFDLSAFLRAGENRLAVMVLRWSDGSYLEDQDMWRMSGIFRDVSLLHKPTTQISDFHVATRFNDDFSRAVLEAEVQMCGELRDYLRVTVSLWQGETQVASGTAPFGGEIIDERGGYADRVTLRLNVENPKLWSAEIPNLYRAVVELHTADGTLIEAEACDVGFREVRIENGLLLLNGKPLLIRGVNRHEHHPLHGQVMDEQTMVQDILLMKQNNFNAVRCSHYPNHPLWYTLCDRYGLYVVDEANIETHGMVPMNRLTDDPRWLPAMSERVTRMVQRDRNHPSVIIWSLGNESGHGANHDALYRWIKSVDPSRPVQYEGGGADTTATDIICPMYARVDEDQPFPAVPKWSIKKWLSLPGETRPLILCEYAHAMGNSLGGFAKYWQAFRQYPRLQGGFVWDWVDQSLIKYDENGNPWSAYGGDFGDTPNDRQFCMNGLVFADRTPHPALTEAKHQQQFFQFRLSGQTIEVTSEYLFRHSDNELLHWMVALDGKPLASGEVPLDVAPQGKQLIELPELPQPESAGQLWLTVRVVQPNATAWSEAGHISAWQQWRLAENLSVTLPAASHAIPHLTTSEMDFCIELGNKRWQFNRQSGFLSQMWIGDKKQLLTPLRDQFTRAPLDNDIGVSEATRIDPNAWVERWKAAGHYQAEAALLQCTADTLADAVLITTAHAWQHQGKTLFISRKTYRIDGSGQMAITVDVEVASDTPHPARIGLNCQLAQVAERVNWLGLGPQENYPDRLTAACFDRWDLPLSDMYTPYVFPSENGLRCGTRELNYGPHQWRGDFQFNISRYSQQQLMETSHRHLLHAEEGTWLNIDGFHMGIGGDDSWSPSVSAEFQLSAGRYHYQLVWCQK

[10] = species on record: Bos taurus; assay: Inhibition of bovine kidney alpha-L-fucosidase at 1 mM using p-nitrophenyl glycopyranoside preincubated for 5 mins followed by substrate addition measured after 20 mins by visible absorption spectroscopic method relative to control; method in brief: as §2
[11] = target: Alpha-galactosidase (Coffea arabica) (UniProt Q42656); assay: Inhibition of coffee beans alpha-galactosidase at 1 mM using p-nitrophenyl glycopyranoside preincubated for 5 mins followed by substrate addition measured after 20 mins by visible absorption spectroscopic method relative to control; method in brief: as §2
[12] = target: T4, Beta-galactosidase (Aspergillus oryzae) (UniProt B7VU80); assay: Inhibition of Aspergillus oryzae beta-galactosidase at 1 mM using p-nitrophenyl glycopyranoside preincubated for 5 mins followed by substrate addition measured after 20 mins by visible absorption spectroscopic method relative to control; method in brief: as §2
T4 sequence (whole entry): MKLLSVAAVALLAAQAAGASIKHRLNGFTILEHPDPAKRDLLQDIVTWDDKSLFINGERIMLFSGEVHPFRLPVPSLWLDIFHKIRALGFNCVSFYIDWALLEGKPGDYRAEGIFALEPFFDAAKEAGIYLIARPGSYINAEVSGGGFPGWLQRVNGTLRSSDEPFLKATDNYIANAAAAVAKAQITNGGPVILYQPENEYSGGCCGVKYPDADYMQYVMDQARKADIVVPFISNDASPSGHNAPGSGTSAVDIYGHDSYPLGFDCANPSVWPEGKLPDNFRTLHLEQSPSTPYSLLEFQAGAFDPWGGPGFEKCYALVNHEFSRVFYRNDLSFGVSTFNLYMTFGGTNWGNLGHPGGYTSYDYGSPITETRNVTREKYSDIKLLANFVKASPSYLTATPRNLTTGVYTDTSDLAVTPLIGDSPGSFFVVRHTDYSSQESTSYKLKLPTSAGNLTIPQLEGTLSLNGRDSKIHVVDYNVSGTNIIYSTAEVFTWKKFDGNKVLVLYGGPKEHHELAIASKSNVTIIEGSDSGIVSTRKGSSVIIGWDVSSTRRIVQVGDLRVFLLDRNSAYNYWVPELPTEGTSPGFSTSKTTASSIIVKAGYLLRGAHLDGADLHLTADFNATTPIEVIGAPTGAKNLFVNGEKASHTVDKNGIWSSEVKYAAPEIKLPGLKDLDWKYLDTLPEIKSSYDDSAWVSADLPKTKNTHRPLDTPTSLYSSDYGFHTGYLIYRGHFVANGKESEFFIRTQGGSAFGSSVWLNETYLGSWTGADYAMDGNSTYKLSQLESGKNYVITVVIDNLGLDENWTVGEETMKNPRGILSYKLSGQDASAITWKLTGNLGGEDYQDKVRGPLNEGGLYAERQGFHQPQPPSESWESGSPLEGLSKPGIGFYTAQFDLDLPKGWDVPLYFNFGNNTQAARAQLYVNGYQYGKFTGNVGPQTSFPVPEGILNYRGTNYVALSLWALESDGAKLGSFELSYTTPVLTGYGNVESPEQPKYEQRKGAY

[13] = system: Saccharomyces cerevisiae; assay: Inhibition of yeast alpha glucosidase at 1 mM using p-nitrophenyl glycopyranoside preincubated for 5 mins followed by substrate addition measured after 20 mins by visible absorption spectroscopic method relative to control; method in brief: as §2
[14] = system: Oryza sativa; assay: Inhibition of rice alpha-glucosidase at 1 mM using p-nitrophenyl glycopyranoside preincubated for 5 mins followed by substrate addition measured after 20 mins by visible absorption spectroscopic method relative to control; method in brief: as §2
[15] = system: Aspergillus niger; assay: Inhibition of Aspergillus niger amyloglucosidase at 1 mM using p-nitrophenyl glycopyranoside preincubated for 5 mins followed by substrate addition measured after 20 mins by visible absorption spectroscopic method relative to control; method in brief: as §2
[16] = target: T5, Alpha-mannosidase (Canavalia ensiformis) (UniProt C0HJB3); assay: Inhibition of jack bean alpha-mannosidase at 1 mM using p-nitrophenyl glycopyranoside preincubated for 5 mins followed by substrate addition measured after 20 mins by visible absorption spectroscopic method relative to control; method in brief: as §2
T5 sequence (whole entry): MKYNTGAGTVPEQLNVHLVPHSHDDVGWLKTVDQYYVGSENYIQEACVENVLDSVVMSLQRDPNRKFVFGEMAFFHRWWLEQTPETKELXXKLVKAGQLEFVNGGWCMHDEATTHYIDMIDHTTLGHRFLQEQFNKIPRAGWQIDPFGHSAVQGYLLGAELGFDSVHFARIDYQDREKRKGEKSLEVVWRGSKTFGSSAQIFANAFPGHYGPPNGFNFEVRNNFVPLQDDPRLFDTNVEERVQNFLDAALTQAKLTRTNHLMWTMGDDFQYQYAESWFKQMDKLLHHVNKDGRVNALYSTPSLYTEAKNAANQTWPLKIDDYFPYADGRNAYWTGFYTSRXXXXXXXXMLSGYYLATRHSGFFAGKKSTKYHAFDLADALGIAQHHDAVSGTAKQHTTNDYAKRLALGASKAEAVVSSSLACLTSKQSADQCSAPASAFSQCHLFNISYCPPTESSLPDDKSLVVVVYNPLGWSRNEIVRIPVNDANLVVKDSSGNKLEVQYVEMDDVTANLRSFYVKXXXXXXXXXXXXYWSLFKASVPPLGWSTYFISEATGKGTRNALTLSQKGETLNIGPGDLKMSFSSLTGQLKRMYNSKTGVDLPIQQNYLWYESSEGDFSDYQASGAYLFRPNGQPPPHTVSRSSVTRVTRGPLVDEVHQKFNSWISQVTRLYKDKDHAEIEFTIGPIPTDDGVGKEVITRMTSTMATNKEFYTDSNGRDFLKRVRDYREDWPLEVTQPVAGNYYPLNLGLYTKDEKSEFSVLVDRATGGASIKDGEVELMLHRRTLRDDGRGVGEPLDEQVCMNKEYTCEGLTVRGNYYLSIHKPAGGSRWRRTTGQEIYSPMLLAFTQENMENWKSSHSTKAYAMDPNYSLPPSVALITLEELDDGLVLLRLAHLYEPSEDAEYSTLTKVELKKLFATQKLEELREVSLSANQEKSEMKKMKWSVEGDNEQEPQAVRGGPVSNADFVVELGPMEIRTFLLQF

[17] = system: Cornu aspersum; assay: Inhibition of snail beta-mannosidase at 1 mM using p-nitrophenyl glycopyranoside preincubated for 5 mins followed by substrate addition measured after 20 mins by visible absorption spectroscopic method relative to control; method in brief: as §2
[18] = system: Canavalia ensiformis; assay: Inhibition of jack bean beta-N-acetylglucosaminidase at 1 mM using p-nitrophenyl glycopyranoside preincubated for 5 mins followed by substrate addition measured after 20 mins by visible absorption spectroscopic method relative to control; method in brief: as §2
[19] = Inhibition of almond beta-glucosidase using p-nitrophenyl glycopyranoside preincubated for 5 mins followed by substrate addition measured after 20 mins by visible absorption spectroscopic method; design: species or system Prunus dulcis; method in brief: as §1

Structure (SMILES)	pIC50 [1]	inhibition [2] [%]	inhibition [3] [%]	inhibition [4] [%]	pIC50 [5]	inhibition [6] [%]	pIC50 [7]	Ratio IC50 [8]	inhibition [9]	inhibition [10]	inhibition [11] [%]	inhibition [12] [%]	inhibition [13]	inhibition [14]	inhibition [15]	inhibition [16]	inhibition [17]	inhibition [18]	pIC50 [19]
COc1ccc2cc(-c3cn(C[C@H]4NC[C@@H](O)[C@H]4O)nn3)ccc2c1	4.77	< 50	64	< 50	4.72	< 50	4.38	10											
[N-]=[N+]=NC[C@H]1NC[C@@H](O)[C@H]1O	3.90	89	38						inactive	inactive	88	50	inactive	inactive	inactive	43%	inactive	inactive	
O[C@@H]1[C@H](O)CN[C@@H]1CCn1cc(-c2ccccc2)nn1	3.97	96							60%	49%	89	78	inactive	inactive	inactive	inactive	inactive	inactive	4.96
